According to ChEMBL document CHEMBL4513216, “Probing the Open Global Health Chemical Diversity Library for Multistage-Active Starting Points for Next-Generation Antimalarials” (ACS Infect Dis, 2020):

Experiment: Toxicity liver stage against HepG2, at 10uM
Type: cell-based
Set-up: test concentration 10 uM, cell line HepG2-A16-CD81EGFP
Details: human, HepG2-A16-CD81EGFP cells; read-out: INHIBITION
Procedure, shortened: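 Uninfected HepG2-A16-CD81EGFP cells, 3 × 10^3 per well, 1536-well, plated on prespotted compound at 10 μM final, parasite-free screening media added to match infected plates; puromycin 10 μM positive, DMSO 0.5% negative; run in parallel with 48 h PbLuc assay at 37 °C, 5% CO2; viability by CellTiter-Glo luminescence, normalized to controls.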

Row | Compound | cytotoxicity at 10 µM [%]
1 | CC(=O)N1CCC(c2nccnc2Oc2ccccc2)CC1 | 3.7
2 | Cc1ccc2oc(SCC(N)=O)nc2n1 | 9.65
3 | CCC(CN1CCCC1)n1cncc1-c1cnn(Cc2ccccc2)c1 (stereo unspecified) | 3.92
4 | Cc1noc(C)c1CN1CCC2(CC1)C(c1cnn(C)c1)CC(=O)N2C (stereo unspecified) | -106
5 | CCn1c(CN(C)C(=O)c2ccc(N(C)C)nc2)nc2ccccc21 | 0.0894
6 | CN(C)C(=O)c1c[nH]nc1C1CCN(S(=O)(=O)c2ccc(Cl)cc2)CC1 | -4.9
7 | Cc1cc(C)c(CNC(=O)N2CCN(c3ccccn3)CC2)c(=O)[nH]1 | -9.95
8 | Cn1cc(Cl)cc1C(=O)N1CCN(Cc2ccsc2)CC1 | -2.86
9 | Cn1cc(CN2CCCn3cnc(CN4CCCC4=O)c3C2)cn1 | -1.39
10 | CNC(=O)c1cn[nH]c1C1CCN(Cc2ccccc2F)C1 (stereo unspecified) | -30.8
11 | CCS(=O)(=O)N1CCC(NC(=O)c2cc(C(C)C)ccc2O)CC1 | -5.16
12 | CCN1CC2(CC1=O)CN(Cc1ccc(C)o1)CCN(C(=O)C(C)C)C2 (stereo unspecified) | 2.84
13 | COCCNC(=O)[C@@H]1CN(c2ncccn2)C[C@H]2OCC[C@H]21 | -68.4
14 | CCc1nc2n(n1)CCCC2NC(=O)Nc1ccc(F)cc1C#N (stereo unspecified) | -0.802
15 | OCc1csc(N2CCCC(COc3cccc(F)c3)C2)n1 (stereo unspecified) | -0.176
16 | Cc1cccc2c1nc(CCO)n2-c1ccc(C(=O)N2CCOCC2)o1 | 3.69
17 | COCCn1/c(=N\C(=O)CN(C)S(C)(=O)=O)sc2cc(OC)ccc21 | -7.93
18 | NC(=O)C1CN(C(=O)NCC2(c3ccc(F)cc3)CCC2)CCO1 (stereo unspecified) | -5.07
19 | CC(=O)N1CCCC1c1ccc(Br)cn1 (stereo unspecified) | 4.29
20 | CC(NCc1ccc(OCc2nccn2C)cc1)c1cccnc1 (stereo unspecified) | -4.47
21 | COc1ccccc1C1CC(=O)Nc2c1c(=O)[nH]n2C(C)C (stereo unspecified) | -4.08

Row | Compound | cytotoxicity at 10 µM [%]
22 | CCN(Cc1ccc2c(c1)OCO2)C(=O)c1ccc(=O)n(C)c1 | 15.9
23 | CCOc1cc(=O)n2c(c1C(=O)OCc1cccc(C)c1)CCCC2 | -15.1
24 | CCOCCn1nc(C)cc1C(=O)N1CCN(C(C)C)C(CC)C1 (stereo unspecified) | -14.2
25 | Cc1ncc(CNC(=O)NCc2c(F)cccc2OC(F)F)s1 | -4.27
26 | Cn1ncc2c(NCC(=O)N3CCNCC3)nc(C(C)(C)C)nc21 | -10.6
27 | CCc1noc(CN(CC)Cc2cc3ccc(F)cc3[nH]c2=O)n1 | 2.24
28 | CCCn1nc(C)c(CNS(=O)(=O)NCc2ccccc2)c1C | -5.05
29 | CCOc1cc(C(=O)N2CCN(C)CC2)cc2occc12 | 7
30 | Cc1ccc2[nH]c(C(=O)N3CCC4(CC3)C(=O)NCCN4C)nc2c1 | 1.43
31 | O=C(Cn1ncc(N2CCCC2)cc1=O)Nc1ccc2nccnc2c1 | 1.83
32 | CN(C)C(C(=O)N1Cc2ccccc2C1)c1ccccc1F (stereo unspecified) | -1.91
33 | COc1cccc(CN2CCCC3(CCN(C(=O)[C@H]4CCCO4)C3)C2)c1 (stereo partly specified) | 5.01
34 | COc1ccc(Cl)cc1NC(=O)CNc1ccn(CC(N)=O)n1 | 13.6
35 | COc1ccc(/C=C/CN2C[C@@H]3CC[C@H]2CN(S(=O)(=O)N(C)C)C3)cc1 | -2.72
36 | Cn1cc(CN2C[C@@H]3COC[C@]3(CNC(=O)c3ccco3)C2)cn1 | -73.1
37 | Cc1cccc(-c2noc(CN3CCCC3Cn3cccn3)n2)c1 (stereo unspecified) | 1.68
38 | CN(C)C(=O)N1CCN(C(=O)Nc2nc(-c3ccccc3)ns2)CC1 | -136
39 | Cc1ccccc1CSc1nc(N)cc(N2CCC(CC(N)=O)CC2)n1 | -10.4
40 | O=C(CCc1cccnc1)Nc1ccc(OCC2CCOCC2)cc1 | -6.01
41 | COc1ccc2c(O)c(NC(=O)NCC3CC3)cnc2c1 | -0.799
42 | CC(C)[C@H]1COC(=O)N1Cc1nccn1C(C)C | 6.35

Row | Compound | cytotoxicity at 10 µM [%]
43 | c1ncn(CC2CCCCN2Cc2cn3ccsc3n2)n1 (stereo unspecified) | -13.9
44 | Cc1nn(C)c(C)c1CC(C)NC(=O)NCc1ccn(C(C)C)n1 (stereo unspecified) | -1.54
45 | COc1ncccc1CNC(=O)c1cccnc1O | -4.02
46 | O=C(NCC(Cc1cccc(F)c1)N1CCCC1=O)C1CCCC1 (stereo unspecified) | 1.39
47 | CS(=O)(=O)Cc1ccc(Cl)cc1NCc1ccccc1F | 6.8
48 | O=C(c1ccc(C2CCCN2)s1)N1CCC2(CCCO2)CC1 (stereo unspecified) | -7.13
49 | CC(C)c1nccn1C1CCCN(C(=O)CCc2cnn(C)c2)C1 (stereo unspecified) | -1.58
50 | Cc1ccoc1C1=NNC(=CN2CCOC(Cn3cccn3)C2)O1 (stereo unspecified) | -7.69
51 | Cc1nnc(C2Cc3ccccc3CN2Cc2nc(C(C)C)no2)o1 (stereo unspecified) | -22
52 | O[C@@H]1CN(c2nc3ccccc3s2)CC[C@H]1c1ccc2c(c1)OCO2 | 52.7
53 | Nc1nnnn1NCc1cccc(Cl)c1Cl | 11.5
54 | CN(C)C(=O)N1C[C@H]2CC[C@@H](C1)N(Cc1nnc(-c3ccco3)o1)C2 | 5.9
55 | Nc1nccnc1C(=O)N(Cc1ccccc1O)CC1CCCO1 (stereo unspecified) | -4.45
56 | COC(=O)C(C)(C)NC(=O)C1CC(=O)N(CC2CC2)C1 (stereo unspecified) | -142
57 | Cc1cc(C)n(CCCNC(=O)C(C)NC(=O)CC2CCCCC2)n1 (stereo unspecified) | -1.06
58 | COC(=O)[C@H](CSC)Nc1nc(C2CCCC2)nc2c1cnn2C | -52.6
59 | COCCN1C2(CCN(CC3CC3)C2)c2ccccc2S1(=O)=O (stereo unspecified) | -130
60 | COc1ccccc1CC(=O)NC(C)c1nc2cccnc2n1C(C)C (stereo unspecified) | -43.8
61 | CNC(=O)CNC(=O)c1ccc(-c2scnc2C)nc1 | -4.26
62 | CCO[C@@H]1CC[C@H]2[C@H]1OCCN2CC1CCOCC1 | 10.8
63 | Cc1cc(C2CCCN2C(=O)NCc2ccccn2)on1 (stereo unspecified) | 1.47

Row | Compound | cytotoxicity at 10 µM [%]
64 | O=C(c1ccccc1)N1CCC[C@]2(C[C@@H](Oc3ncccc3F)CO2)C1 | -1.78
65 | CN(Cc1ccc2nonc2c1)C(=O)CCc1cc2n(n1)CCCNC2 | -9.46
66 | CCn1nc(C)c(CCNC(=O)C2CCCN(C3CCCC3)C2)c1C (stereo unspecified) | -9.34
67 | c1cncc(CN2Cc3nccn3CC(Cn3cncn3)C2)c1 (stereo unspecified) | -136
68 | CC(C)C[C@@H]1N[C@H](C(=O)NCC2CC2)Cc2c[nH]c3cccc1c23 | 12.4
69 | CCn1ncc2c1C(COC)N(C(=O)Cc1cccs1)CC2 (stereo unspecified) | -109
70 | Cc1nc(C)c(CC(=O)NCc2ccccc2F)s1 | 6.23
71 | COc1ccc2nnc(CCCC(=O)NCc3cccn3C)n2n1 | 3.85
72 | c1ccc(Cn2cccn2)c(CN2CCC3(CCCNC3)C2)c1 (stereo unspecified) | -13
73 | CCN1C[C@@H]2[C@@H](OC)CCN(S(=O)(=O)c3ccccc3F)[C@@H]2C1 | -0.902
74 | CC(=O)N1CCCC1c1nc(CN(C)C(=O)C(C)C)cc(N(C)C)n1 (stereo unspecified) | -2.62
75 | O=C(NC1CCS(=O)(=O)C1)c1sccc1OC(F)F (stereo unspecified) | -0.699
76 | Cc1ccc(CN2Cc3nnn(C)c3C(COCc3ccccn3)C2)s1 (stereo unspecified) | 7.8
77 | Cc1ccn(CCNc2ncnc3c2CCN(Cc2ncc[nH]2)CC3)n1 | -1.47
78 | Cc1noc(C)c1CN(C)C(=O)c1ccc(C(N)=O)nc1 | -4.24
79 | Cc1cc(N2CCC(C(=O)N(C)C)CC2)nc(-c2ccncc2)n1 | -17.1
80 | Cc1csc(C2CCCCN2C(=O)COCc2nc(C)no2)n1 (stereo unspecified) | 1.09
81 | Cc1noc(CCNC(=O)NCc2ccc(OC3CCCC3)cc2)n1 | 13.2
